The results in this text go back to ChEMBL document CHEMBL1132183 (J Med Chem, 1999).

The target in experiment [1] is T1, 5-hydroxytryptamine receptor 1A (Homo sapiens) (UniProt P08908).
T1 sequence (whole entry): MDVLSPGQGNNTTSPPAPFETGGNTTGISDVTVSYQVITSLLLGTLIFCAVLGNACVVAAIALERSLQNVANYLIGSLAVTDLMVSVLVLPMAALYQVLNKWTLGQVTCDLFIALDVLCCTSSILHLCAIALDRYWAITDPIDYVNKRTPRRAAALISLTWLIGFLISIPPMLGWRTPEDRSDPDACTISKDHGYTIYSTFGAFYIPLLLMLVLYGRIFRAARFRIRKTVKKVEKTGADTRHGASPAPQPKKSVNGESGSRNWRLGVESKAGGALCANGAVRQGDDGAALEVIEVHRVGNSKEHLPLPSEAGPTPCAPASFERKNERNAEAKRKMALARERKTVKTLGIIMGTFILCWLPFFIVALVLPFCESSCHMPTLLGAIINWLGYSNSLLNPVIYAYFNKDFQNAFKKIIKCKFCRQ
As to the kind of experiment: Agonist efficacy on 5-hydroxytryptamine 1A receptor subtype. In kind it is functional. In a few lines:
(§1)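 [35S]GTPγS binding in membranes of HeLa cells stably expressing human 5-HT1A, in 20 mM HEPES, 3 mM MgSO4, 120 mM NaCl pH 7.4. Preincubation 20 min at 30 °C with 30 μM GDP and drug (0.1 nM–100 μM), then 150–250 pM [35S]GTPγS for 30 min at 30 °C. Stimulation above basal was scaled to the 5-HT maximum (100%). Emax and pD2 came from curve fits; triplicate, 2–3 sessions.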

For experiment [2], the target named is T1, 5-hydroxytryptamine receptor 1A (Homo sapiens). As to the kind of experiment: Concentration required to obtain 50% maximal stimulation of [35S]GTP gamma-S binding to human cloned 5-HT1A receptors of cell membranes from HeLa cells. It counts as functional. In outline: as §1
(In general: GTPγS resists hydrolysis and so accumulates on activated G proteins.)

Experiment [3] has as its target T2, Alpha-1A adrenergic receptor (Homo sapiens, UniProt P35348).
T2 sequence (P35348 whole entry): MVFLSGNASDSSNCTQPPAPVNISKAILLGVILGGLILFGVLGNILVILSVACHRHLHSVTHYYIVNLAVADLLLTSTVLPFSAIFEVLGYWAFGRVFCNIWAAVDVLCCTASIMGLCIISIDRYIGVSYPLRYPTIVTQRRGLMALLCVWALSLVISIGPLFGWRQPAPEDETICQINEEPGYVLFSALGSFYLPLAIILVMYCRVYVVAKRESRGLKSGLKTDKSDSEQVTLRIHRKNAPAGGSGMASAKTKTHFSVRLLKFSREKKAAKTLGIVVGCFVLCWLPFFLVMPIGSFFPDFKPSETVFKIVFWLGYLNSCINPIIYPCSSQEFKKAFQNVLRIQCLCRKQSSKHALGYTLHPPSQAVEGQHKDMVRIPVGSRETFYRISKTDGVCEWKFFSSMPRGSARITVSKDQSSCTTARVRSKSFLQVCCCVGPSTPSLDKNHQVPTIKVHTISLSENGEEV
As to the kind of experiment: Displacement of [3H]prazosin from human cloned Alpha-1A adrenergic receptor. In a few lines:
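CHO cells stably transfected with each human α1 subtype; 30 μg membrane protein in 50 mM Tris-HCl pH 7.4 with 0.1–0.4 nM [3H]prazosin, 30 min at 25 °C. Competitors 1 pM–10 μM. Nonspecific binding defined with 10 μM phentolamine. Filtration, scintillation counting. Ki by Cheng–Prusoff; 2–3 experiments in triplicate.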

In experiment [4] the target is T3, Alpha-1A adrenergic receptor (Rattus norvegicus) (UniProt P43140).
T3 sequence (whole entry): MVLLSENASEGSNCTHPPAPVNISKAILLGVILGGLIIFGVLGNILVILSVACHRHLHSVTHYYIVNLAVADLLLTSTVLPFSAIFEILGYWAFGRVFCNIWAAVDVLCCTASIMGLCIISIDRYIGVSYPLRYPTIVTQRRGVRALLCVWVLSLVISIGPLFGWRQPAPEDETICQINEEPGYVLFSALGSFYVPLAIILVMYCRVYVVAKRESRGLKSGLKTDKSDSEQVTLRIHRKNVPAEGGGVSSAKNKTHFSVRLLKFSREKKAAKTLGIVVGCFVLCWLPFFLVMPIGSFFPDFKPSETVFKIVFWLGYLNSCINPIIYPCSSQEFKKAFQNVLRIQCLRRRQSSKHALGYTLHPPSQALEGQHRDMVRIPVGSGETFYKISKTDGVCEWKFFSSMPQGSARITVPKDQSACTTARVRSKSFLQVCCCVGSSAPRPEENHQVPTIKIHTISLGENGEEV
As to the kind of experiment: Antagonist activity against Alpha-1A adrenergic receptor (-)-noradrenaline-induced contraction of rat prostatic vas deferens. In kind it is functional, tissue-based. In a few lines: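 Isolated rat prostatic vas deferens with 0.01 μM desipramine in the bath. Isotonic cumulative (–)-noradrenaline curves were run at 30-min intervals: first discarded, second as control, then antagonist equilibrated 30 min before a new curve. pKb by Arunlakshana–Schild from dose ratios of EC50, at 2–3 antagonist concentrations, each tested four times.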

Experiment [5] has as its target T4, Alpha-1D adrenergic receptor (Rattus norvegicus) (UniProt P23944).
T4 sequence (whole entry): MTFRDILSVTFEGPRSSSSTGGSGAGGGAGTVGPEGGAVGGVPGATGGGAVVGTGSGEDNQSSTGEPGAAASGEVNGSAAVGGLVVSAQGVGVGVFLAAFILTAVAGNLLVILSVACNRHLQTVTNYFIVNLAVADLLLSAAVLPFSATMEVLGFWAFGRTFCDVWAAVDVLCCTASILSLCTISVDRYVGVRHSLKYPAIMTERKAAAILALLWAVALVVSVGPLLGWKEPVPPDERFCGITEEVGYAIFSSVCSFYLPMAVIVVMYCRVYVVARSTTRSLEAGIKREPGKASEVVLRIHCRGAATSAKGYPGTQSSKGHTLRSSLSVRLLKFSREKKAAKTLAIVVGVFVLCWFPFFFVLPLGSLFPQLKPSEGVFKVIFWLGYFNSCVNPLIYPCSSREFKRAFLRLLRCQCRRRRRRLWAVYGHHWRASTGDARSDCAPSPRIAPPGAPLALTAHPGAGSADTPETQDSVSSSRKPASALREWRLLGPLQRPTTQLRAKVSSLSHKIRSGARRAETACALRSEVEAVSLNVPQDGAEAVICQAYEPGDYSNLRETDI
As to the kind of experiment: Alpha-1D adrenergic receptor subtype blocking activity (antagonism) against (-)-noradrenaline-induced contraction of rat thoracic aorta. It counts as functional, tissue-based. In outline: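 Helicoidal strips of rat thoracic aorta under 1 g tension, bath with 0.01 μM desipramine and 1 μM (±)-propranolol, equilibrated ≥1 h. Cumulative (–)-noradrenaline curves at 30-min intervals: first two discarded, third as control, fourth after 30-min antagonist exposure. pKb by Arunlakshana–Schild from EC50 dose ratios at 2–3 antagonist concentrations, each tested four times.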

The target in experiment [6] is T5, 5-hydroxytryptamine receptor 1A (Homo sapiens, UniProt P08908).
T5 sequence (P08908 whole entry): T1 sequence (whole entry)
As to the kind of experiment: Displacement of [3H]8-hydroxy-2-(di-n-propylamino)tetralin from human 5-hydroxytryptamine 1A receptor. In a few lines:
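Membranes of HeLa cells stably transfected with human 5-HT1A (genomic clone G-21), in 50 mM Tris-HCl pH 7.4, 2.5 mM MgCl2, 10 μM pargiline. […] Nonspecific binding defined with 10 μM 5-HT. Filtration, scintillation counting. Ki by Cheng–Prusoff; 2–3 experiments in triplicate.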
Background: Displacement assays read how much labelled ligand stays bound in the presence of the test substance.

By Ki is commonly meant a dissociation constant, usually derived from enzyme kinetics or from competition with a known ligand. Read a high Ki as a looser hold on the target. One may read the pKb as −log10 of the Kb, conventionally taken in molar units. Higher therefore signals a low Kb. `O[C@@H]1[C@H](NC[C@@H]2COc3ccccc3O2)CC[C@H]1Oc1ccccc1` had a Max in experiment [1] of 23%. For the same molecule, the pD2 in experiment [2] worked out at 5.87. For the same molecule, the Ki in experiment [3] is 77.6 nM; in experiment [6], 22.4 nM. Besides, the pKb in experiment [4] amounted to 6.1; in experiment [5], 7.78.

In experiment [1], `O[C@@H]1[C@H](NC[C@H]2COc3ccccc3O2)CC[C@H]1Oc1ccccc1` had a Max of 100%. In experiment [2], this molecule yielded a pD2 of 5.87. In addition, the Ki in experiment [3] was 36.3 nM; in experiment [6] it was 5.5 nM. In addition, the pKb came out at 6.55 in experiment [4] and 8.17 in experiment [5].

The molecule `O[C@H]1[C@@H](NC[C@H]2COc3ccccc3O2)CC[C@@H]1Oc1ccccc1` came in with a Max in experiment [1] of 82%. For the same molecule, the pD2 in experiment [2] was determined as 7.3. Moreover, the figures for the Ki in experiment [3] and in experiment [6] were 389 nM and 0.832 nM, respectively. In addition, the negative-log Kb (pKb) is 5.65 in experiment [4] and 6.92 in experiment [5].

The molecule `O[C@H]1[C@@H](NC[C@@H]2COc3ccccc3O2)CC[C@@H]1Oc1ccccc1` returned a Max in experiment [1] of 96%. This molecule also gave a pD2 in experiment [2] of 7.96. Further, the values for the inhibition constant (Ki) in experiment [3] and in experiment [6] were 955 nM and 3.72 nM, respectively. The figures for the pKb in experiment [4] and in experiment [5] were less than 5 and 6.65, respectively.
